In ChEMBL document CHEMBL2086233, “D-proline-based peptidomimetic inhibitors of anthrax lethal factor” (Eur J Med Chem, 2012):

biological target: T1, Lethal factor (Bacillus anthracis) (UniProt P15917); assay: Inhibition of Bacillus anthracis lethal factor using protease substrate-2 assessed as release of p-nitroaniline at 10 uM measured for 10 mins by spectrophotometric assay
T1 sequence (whole entry): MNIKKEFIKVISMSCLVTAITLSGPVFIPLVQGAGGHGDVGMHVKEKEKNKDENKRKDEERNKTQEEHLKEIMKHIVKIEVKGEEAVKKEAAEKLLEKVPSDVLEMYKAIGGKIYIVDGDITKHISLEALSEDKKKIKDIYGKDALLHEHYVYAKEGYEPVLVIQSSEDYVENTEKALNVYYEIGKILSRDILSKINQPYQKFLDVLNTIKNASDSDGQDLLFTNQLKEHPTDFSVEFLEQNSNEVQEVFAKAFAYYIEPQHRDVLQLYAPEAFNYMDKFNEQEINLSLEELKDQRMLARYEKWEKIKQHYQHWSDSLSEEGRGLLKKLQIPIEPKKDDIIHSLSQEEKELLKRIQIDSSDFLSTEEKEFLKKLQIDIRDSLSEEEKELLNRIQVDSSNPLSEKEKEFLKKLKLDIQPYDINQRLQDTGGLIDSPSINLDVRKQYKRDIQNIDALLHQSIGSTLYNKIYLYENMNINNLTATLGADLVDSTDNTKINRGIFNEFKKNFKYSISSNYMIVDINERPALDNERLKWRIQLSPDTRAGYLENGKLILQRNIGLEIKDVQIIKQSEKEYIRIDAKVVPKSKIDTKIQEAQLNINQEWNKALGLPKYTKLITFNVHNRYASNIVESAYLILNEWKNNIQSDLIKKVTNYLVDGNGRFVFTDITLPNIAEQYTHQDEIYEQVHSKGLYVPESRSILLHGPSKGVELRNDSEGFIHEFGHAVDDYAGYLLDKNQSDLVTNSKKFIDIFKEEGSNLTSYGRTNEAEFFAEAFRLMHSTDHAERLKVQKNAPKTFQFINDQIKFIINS
Method in brief: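 Single fixed inhibitor concentration. A405 (p-nitroaniline release) followed 10 min after LF addition. % inhibition from initial velocity versus no-inhibitor control. Mean of three experiments.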

Row | Structure (SMILES) | inhibition [%]
1 | O=C(NO)[C@H]1C[C@H](OCc2ccccc2)CN1S(=O)(=O)c1ccc(Cl)c(Cl)c1 | 16
2 | COc1ccc(C(=O)N[C@@H]2C[C@H](C(=O)NO)N(S(=O)(=O)c3ccc(Cl)c(Cl)c3)C2)c(OC)c1 | 65
3 | O=C(N[C@@H]1C[C@H](C(=O)NO)N(S(=O)(=O)c2ccc(Cl)c(Cl)c2)C1)c1cccs1 | 27
4 | O=C(/C=C/c1ccco1)N[C@H]1C[C@H](C(=O)NO)N(S(=O)(=O)c2ccc(Cl)c(Cl)c2)C1 | 22
5 | O=C(NO)[C@H]1C[C@@H](OCc2ccccc2)CN1S(=O)(=O)c1ccc(Cl)c(Cl)c1 | 50
6 | O=C(N[C@H]1C[C@H](C(=O)NO)N(S(=O)(=O)c2ccc(Cl)c(Cl)c2)C1)c1cccs1 | 46
7 | O=C(NO)[C@H]1C[C@@H](n2cc(-c3ccccc3)nn2)CN1S(=O)(=O)c1ccc(Cl)c(Cl)c1 | 8
8 | COc1ccc(C(=O)N[C@H]2C[C@H](C(=O)NO)N(S(=O)(=O)c3ccc(Cl)c(Cl)c3)C2)c(OC)c1 | 11

biological target: T2, Lethal factor (Bacillus anthracis, UniProt P15917); assay: Inhibition of Bacillus anthracis lethal factor using protease substrate-2 assessed as release of p-nitroaniline measured for 10 mins by spectrophotometric assay
T2 sequence (P15917 whole entry): T1 sequence (whole entry)
Method in brief: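 10 nM LF with lethal factor protease substrate II (pNA-tagged peptide) in 250 mM Na2HPO4, 150 mM NaCl, pH 7.4, 25 °C. A405 followed 10 min after enzyme addition. Inhibitor at five concentrations starting at 500 nM. IC50 by non-linear regression of the dose-response data. Experiments repeated twice.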

Row | Structure (SMILES) | IC50 [nM]
9 | CCCCCCO[C@H]1CCN(S(=O)(=O)c2ccc(Cl)cc2)[C@H]1C(=O)NO | > 10000
10 | COc1ccc(C(=O)N[C@@H]2C[C@H](C(=O)NO)N(S(=O)(=O)c3ccc(Cl)c(Cl)c3)C2)c(OC)c1 | 2100
11 | O=C(NO)[C@H]1[C@@H](OCc2ccccc2)CCN1S(=O)(=O)c1ccc(Cl)cc1 | 1700
12 | O=C(NO)[C@H]1[C@@H](OCc2ccccc2)CCN1S(=O)(=O)c1ccc(Cl)c(Cl)c1 | 1400
13 | O=C(NO)[C@H]1C[C@@H](OCc2ccccc2)CN1S(=O)(=O)c1ccc(Cl)c(Cl)c1 | 9500
